# Data published in ChEMBL document CHEMBL3351823, “Synthesis and biological evaluations of new analogs of 2-methoxyestradiol: inhibitors of tubulin and angiogenesis” (Eur J Med Chem, 2014).
# Calls of active or inactive are those of the source. The rule behind the calls is not given here.
# Tests used:
# K562 = assay: Anticancer activity against human K562 cells assessed as cell growth inhibition after 5 days by MTT assay; format: functional, cell-based; details: K562, 120 h
# Method in brief: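 Compounds dissolved in DMSO and serially diluted in medium. Equal volume added to cells at about 40,000 cells/ml, set by doubling time. K562 grown in RPMI with 2-mercaptoethanol, L-glutamine and 10% FCS, no antibiotics. Drug-free wells served as control. Growth read on a plate reader; IC50 taken graphically as % of control growth. Three experiments run in duplicate.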
# [1] = Anticancer activity against human OVCAR3 cells assessed as cell growth inhibition after 5 days by MTT assay; format: functional, cell-based; details: OVCAR-3, 120 h
# [2] = Anticancer activity against human WM35 cells assessed as cell growth inhibition after 5 days by MTT assay; format: functional, cell-based; details: WM35, 120 h
# Tubulin = Tubulin (Sus scrofa, UniProt P02554+P02550); assay: Inhibition of porcine brain tubulin polymerization after 60 mins
# Method in brief: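 Wells pre-chilled at 4 °C for 30 min. Mixture of Mes buffer pH 6.6 with MgCl2, GTP, tubulin (50 µl of 11 mg/ml in Mes buffer) and test compound in DMSO. Absorbance recorded at 25 °C over 60 min. Change in optical density compared with untreated controls.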
# [3] = Antiangiogenic activity in BAECs after 18 hrs by extracellular matrix assay; format: functional, Bos taurus; details: baec
# Method in brief: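 Extracellular matrix thawed at 4 °C, 50 µl per well, set 10 min at 37 °C. Solid wells incubated 30 min with BAECs (30,000 cells/well), then given analogs at the same concentration. IC50 from three experiments run in duplicate.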
# [4] = molecular target: T1, Estrogen receptor (Homo sapiens) (UniProt P03372); assay: Agonist activity at estrogen receptor (unknown origin) expressed in rat PC12 cells coexpressing ER-luc at 10 uM after 24 hrs; format: cell-based; details: PC-12
# T1 sequence (whole entry): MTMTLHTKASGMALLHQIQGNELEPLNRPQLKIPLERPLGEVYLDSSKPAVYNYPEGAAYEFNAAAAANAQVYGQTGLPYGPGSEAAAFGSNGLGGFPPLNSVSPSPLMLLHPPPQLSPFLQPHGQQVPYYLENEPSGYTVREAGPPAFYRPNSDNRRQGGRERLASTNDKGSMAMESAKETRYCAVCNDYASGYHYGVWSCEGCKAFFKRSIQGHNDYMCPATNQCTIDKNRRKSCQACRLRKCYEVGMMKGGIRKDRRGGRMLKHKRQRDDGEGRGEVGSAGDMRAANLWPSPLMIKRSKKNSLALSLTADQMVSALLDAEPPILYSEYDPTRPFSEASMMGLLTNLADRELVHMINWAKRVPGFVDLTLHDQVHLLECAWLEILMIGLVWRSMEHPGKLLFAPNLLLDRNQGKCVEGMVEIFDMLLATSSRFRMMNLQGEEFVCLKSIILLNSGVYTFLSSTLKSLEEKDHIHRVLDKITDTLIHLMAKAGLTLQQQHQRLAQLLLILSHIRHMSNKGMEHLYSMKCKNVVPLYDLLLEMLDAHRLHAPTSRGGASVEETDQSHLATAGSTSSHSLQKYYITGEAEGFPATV
# Method in brief: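 PC-12 cells plated at 7 × 10⁴ cells/ml, 37 °C, 5% CO₂; co-transfected with ERE-luc and ER one day after plating (liposome complexes in serum-free DMEM, serum medium restored after 3 h). Treated next day for 24 h; 0.1% DMSO solvent control, 17-β-estradiol positive control. Luciferase read with 1 mM luciferin, normalised to Renilla; 2 independent experiments, n = 3–5.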
IC50 (K562) [nM],IC50 (Tubulin) [nM],IC50 [3] [nM],Activity [4],SMILES,IC50 [1] [nM],IC50 [2] [nM]
> 10000,–,> 10000,inactive,COc1cc2c(cc1O)CC[C@@H]1[C@@H]2CC[C@]2(C)C(c3cccnc3)=CC[C@@H]12,> 10000,> 10000
> 10000,–,> 10000,–,COc1cc2c(cc1O)CC[C@@H]1[C@@H]2CC[C@]2(C)C(c3ccccc3)=CC[C@@H]12,> 10000,> 10000
3100,7200,2400,–,COc1cc2c(cc1O)CC[C@@H]1[C@@H]2CC[C@]2(C)C(c3cccc4cnccc34)=CC[C@@H]12,3900,5100
1100,3100,2000,–,COc1cc2c(cc1O)CC[C@@H]1[C@@H]2CC[C@]2(C)C(c3cccc4ncccc34)=CC[C@@H]12,1200,2900
500,4800,800,inactive,COc1cc2c(cc1O)CC[C@@H]1[C@@H]2CC[C@]2(C)C(c3cncc4ccccc34)=CC[C@@H]12,400,700

# More lines, now with the values behind:
SMILES,IC50 (K562) [nM],IC50 (Tubulin) [nM],IC50 [3] [nM],Activity [4],IC50 [1] [nM],IC50 [2] [nM]
COc1cc2c(cc1O)CC[C@@H]1[C@@H]2CC[C@]2(C)[C@@H](c3cncc4c3CCCC4)CC[C@@H]12,500,2500,1100,inactive,400,900
COc1cc2c(cc1O)CC[C@@H]1[C@@H]2CC[C@]2(C)C(c3ccc4cnccc4c3)=CC[C@@H]12,400,2200,700,–,200,1000
COc1cc2c(cc1O)CC[C@@H]1[C@@H]2CC[C@]2(C)[C@@H](c3ccncc3)CC[C@@H]12,1400,5800,4200,–,1000,1600
COc1cc2c(cc1O)CC[C@@H]1[C@@H]2CC[C@]2(C)[C@@H](c3cccc4cnccc34)CC[C@@H]12,2100,8100,1300,–,3000,4100
COc1cc2c(cc1O)CC[C@@H]1[C@@H]2CC[C@]2(C)[C@@H](c3cccc4c3CCCN4)CC[C@@H]12,1300,3700,3300,inactive,1500,1900
COc1cc2c(cc1O)CC[C@@H]1[C@@H]2CC[C@]2(C)[C@@H](c3ccc4ccncc4c3)CC[C@@H]12,> 10000,> 10000,3300,–,> 10000,> 10000
COc1cc2c(cc1O)CC[C@@H]1[C@@H]2CC[C@]2(C)C(c3ccncc3)=CC[C@@H]12,900,4100,600,–,1200,1000
COc1cc2c(cc1O)CC[C@@H]1[C@@H]2CC[C@]2(C)[C@@H](O)CC[C@@H]12 [2-METHOXYESTRADIOL],800,2200,3200,–,1200,2100
COc1cc2c(cc1O)CC[C@@H]1[C@@H]2CC[C@]2(C)[C@@H](c3ccc4cnccc4c3)CC[C@@H]12,700,2100,600,–,500,900
COc1cc2c(cc1O)CC[C@@H]1[C@@H]2CC[C@]2(C)C(c3ccc4ccncc4c3)=CC[C@@H]12,> 10000,–,> 10000,–,> 10000,> 10000
COc1cc2c(cc1O)CC[C@@H]1[C@@H]2CC[C@]2(C)[C@@H](c3cccnc3)CC[C@@H]12,1100,5100,5200,inactive,800,1900
